Reference: ChEMBL document CHEMBL1149457, “Effects of amino acid chirality and the chemical linker on the cell permeation characteristics of cyclic prodrugs of opioid peptides” (J Med Chem, 2006)

Tests used:
Assay type in all cases: ADME, cell-based
Conditions in all cases: human
[1] = tested on: Caco-2; assay: Ratio of permeability from basolateral to apical over apical to basolateral side of the Caco-2 cell membrane in presence of 20 uM cyclosporin A
In short: (§1)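 Caco-2 monolayers (passages 30-39) were grown 21-28 days on polyester Transwell membranes, with batch integrity checked by [14C]-mannitol flux. Bidirectional transport (n = 3) was run at 37 °C with shaking, using peptide at 20 µM final in HBSS pH 7.4 with 0.4% DMSO and inhibitor in HBSS. Sampling continued up to 160 min, with LC-MS-MS quantitation. Papp BL-to-AP/AP-to-BL ratio.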

[2] = tested on: Caco-2; assay: Ratio of permeability from basolateral to apical over apical to basolateral side of the Caco-2 cell membrane in presence of 10 uM GF 120918; in short: as §1
[3] = tested on: Caco-2; assay: Ratio of permeability from basolateral to apical over apical to basolateral side of the Caco-2 cell membrane in presence of 2 uM GF 120918; in short: as §1
[4] = tested on: Caco-2; assay: Ratio of permeability from basolateral to apical over apical to basolateral side of the Caco-2 cell membrane in presence of 50 uM MK 571; in short: as §1

| SMILES | Ratio [1] | Ratio [2] | Ratio [3] | Ratio [4] |
| --- | --- | --- | --- | --- |
| CC(C)C[C@H]1NC(=O)[C@H](Cc2ccccc2)NC(=O)CNC(=O)[C@H](C)NC(=O)[C@H](Cc2ccc(O)cc2)NC(=O)/C=C\c2ccccc2OCOC1=O | 6.1 | 2.1 | 5.4 |  |
| CC(=O)N[C@@H](Cc1ccc(O)cc1)C(=O)N[C@H](C)C(=O)NCC(=O)N[C@@H](Cc1ccccc1)C(=O)N[C@@H](CC(C)C)C(N)=O | 2.4 | 1.1 |  | 1.1 |
| CC(=O)N[C@@H](Cc1ccc(O)cc1)C(=O)N[C@@H](C)C(=O)NCC(=O)N[C@@H](Cc1ccccc1)C(=O)N[C@H](CC(C)C)C(N)=O | 1.2 | 1 |  | 3.8 |

Now from value to compound:

| Ratio [1] | Ratio [2] | Ratio [3] | Ratio [4] | SMILES |
| --- | --- | --- | --- | --- |
| 12 | 1.9 |  |  | CC(C)C[C@@H]1NC(=O)[C@H](Cc2ccccc2)NC(=O)CNC(=O)[C@H](C)NC(=O)[C@H](Cc2ccc(O)cc2)NC(=O)/C=C\c2ccccc2OCOC1=O |
| 14 | 2.3 | 5 | 2.8 | CC(C)C[C@@H]1NC(=O)[C@H](Cc2ccccc2)NC(=O)CNC(=O)[C@@H](C)NC(=O)[C@H](Cc2ccc(O)cc2)NC(=O)/C=C\c2ccccc2OCOC1=O |
|  | 2.8 | 13 | 4.9 | CC(C)C[C@H]1NC(=O)[C@H](Cc2ccccc2)NC(=O)CNC(=O)[C@@H](C)NC(=O)[C@H](Cc2ccc(O)cc2)NC(=O)/C=C\c2ccccc2OCOC1=O |
